High-throughput results deposited in PubChem by several laboratories.
Hits are enriched below; roughly 11% of the tested compounds scored in any of these assays.
M1 ag: M1 muscarinic receptor agonists, primary screen, CHO-M1 cells, Fluo-4 calcium, agonist mode. Fluo-4 calcium fluorescence; active compounds read high. 64,000 tested, 3% active. B-score at 10 µM;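 active means fluorescence rise, raw or as B-score row- and column-corrected plate score, outside the 99.7% band of its plate's samples, either direction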
D1 allo mod: D1 CRE-luciferase signal change, two-sided – cell-based, HEK293 D1, dopamine EC30, D1 allosteric modulator project, primary screen | 58,000 tested, 5.9% active | dopamine EC30 potentiation; actives deviate in either direction | AID 641, 2007 | B-score at 10 µM | D(1A) dopamine receptor (Homo sapiens), P21728;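 active means luminescence count or its row- and column-corrected plate score outside the 99.7% band of the plate's sample wells, on either side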
S1P3 ag: human S1P3 receptor agonists, primary screen, cell-based, primary and confirmation, NFAT-BLA reporter | activation, % at 4.5 µM | Sphingosine 1-phosphate receptor 3 (Homo sapiens), Q99500 | S1P3 NFAT-BLA reporter cells, agonism, FRET ratio; relative to 1 µM S1P, basal subtracted | AID 373, 2006 | 60,000 tested, 0.1% active;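 active means activation above the screen-wide mean plus 3 SD, cut at about 4.5% in these data, passing the limit was not always enough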
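Measure – % activation relative to 1 µM S1P (100%), per plate · System – stable CHO line with human S1P3, Gα16, NFAT-BLA reporter · Timing – cells plated overnight, compound 4 h 37 °C, substrate 2 h RT · Technique – fluorescent BLA substrate, ex 405 nm, em 460/535 nm ratio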
S1P1 ag-PAM: S1P1 agonists and agonism potentiators, primary screen, cell-based, primary and confirmation screens, CRE-bla reporter; S1P1 CRE-bla cells, forskolin, beta-lactamase FRET, potentiator mode; S1P1 agonist co-added at EC20, 2 nM; 100% = saturating reference agonist, 0% = basal; AID 449, 2006; 56,000 tested, 0.57% active; Sphingosine 1-phosphate receptor 1 (Homo sapiens), P21453; activation, % at 9.5 µM;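 active means activation above a cutoff set at the mean activation of all tested compounds plus 3 SD, cut at about 54% in these data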;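 further: forskolin at 4 µM as EC80 and the EC20 agonist is SEW2871; 100% = SEW2871 at its EC100 plus forskolin at EC80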
M1 antagonist: antagonists of rat M1 muscarinic receptor | CHO-M1 cells, Fluo-4 calcium, ACh EC80 antagonist mode; active compounds read low | B-score at 10 µM | Muscarinic acetylcholine receptor M1 (Rattus norvegicus), P08482 | AID 628, 2007 | 64,000 tested, 3.4% active;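 active means calcium fluorescence response, raw or row-and-column corrected B-score, differing from the plate sample mean either way at a set confidence level, mostly lower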
Target sequence (P08482 whole entry, looked up): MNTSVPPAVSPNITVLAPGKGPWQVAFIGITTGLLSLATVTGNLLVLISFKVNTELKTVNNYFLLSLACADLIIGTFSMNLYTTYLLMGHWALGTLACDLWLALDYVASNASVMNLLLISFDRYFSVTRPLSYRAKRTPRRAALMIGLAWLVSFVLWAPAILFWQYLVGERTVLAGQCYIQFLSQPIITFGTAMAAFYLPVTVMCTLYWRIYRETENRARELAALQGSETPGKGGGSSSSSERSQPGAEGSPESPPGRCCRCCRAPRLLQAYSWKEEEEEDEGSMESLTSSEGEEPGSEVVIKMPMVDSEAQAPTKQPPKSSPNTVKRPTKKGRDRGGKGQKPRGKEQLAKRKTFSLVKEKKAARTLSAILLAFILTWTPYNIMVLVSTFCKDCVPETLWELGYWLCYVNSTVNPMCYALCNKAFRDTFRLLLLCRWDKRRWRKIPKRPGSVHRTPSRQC
D1 mod confirm: D1 receptor positive allosteric modulators, retest, confirmation, cell-based, HEK293 D1, CRE-luciferase, duplicate; luminescence at 10 µM; AID 642, 2007; dopamine EC30 potentiation; active compounds read high; 2,200 tested, 88% active; shares compounds with D1 allo mod;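 active means luminescence in either of two replicates above the same-plate mean plus 3 SD of the low-dose dopamine control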
D1 no dopamine: D1 receptor agonism without dopamine, confirmation, mechanism study for D1 allosteric modulator project, cell-based, HEK293 D1, CRE-luciferase, secondary assay 1; luminescence, no dopamine; active compounds read high; 1,900 tested, 0.8% active; shares compounds with D1 allo mod; luminescence at 10 µM; in the data active means luminescence above about 3900
Isoprot counter: alters isoproterenol CRE-luciferase response in HEK293 cells; luminescence at 10 µM; AID 647; 2,200 tested, 63% active; HEK293 D1 CRE-luciferase, isoproterenol EC30 counter-screen; active compounds read high; shares compounds with D1 allo mod;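 active means luminescence in either replicate above plate mean of wells with a partly effective reference agonist dose plus 3 SD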;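 further: isoproterenol raises cAMP through native beta-adrenoceptor Gs so signal bypasses D1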
* hit, by the source's call; nt = not tested or not shown.

SMILES | M1 ag | D1 allo mod | S1P3 ag | S1P1 ag-PAM | M1 antagonist | D1 mod confirm | D1 no dopamine | Isoprot counter
Cc1cc(NC(=O)c2cnn3c(C(F)F)cc(-c4ccccc4)nc23)no1 | -0.55 | 1.9 | 0 | 8 | 0.04 | nt | nt | nt
COC(=O)Nc1c(-c2ccccc2)nc2ccc(C)cn12 | 0.14 | 3.1* | -1 | 7 | 0.15 | 6300 | 1728 | 2452
c1ccc(CCn2nnnc2C(c2cccs2)N2CCOCC2)cc1 (centres undefined) | -0.31 | -0.79 | -2 | -10 | -0.076 | nt | nt | nt
COc1cc(/C=N/n2cnnc2)ccc1OC(=O)c1cccnc1 | -0.53 | -1.5 | nt | nt | -0.73 | nt | nt | nt
Nc1cc(-c2ccco2)no1 | -0.51 | 0.052 | 0 | 3 | -0.03 | nt | nt | nt
CC1(C)Cc2ccccc2-c2nc(NCCCO)n(-c3ccccc3)c(=O)c21 | -0.0028 | 1.2 | 2 | -2 | -0.14 | nt | nt | nt
NC(=O)c1cc(Br)cc2c3c([nH]c12)CCCC3 | -0.016 | 3.9* | 0 | 25 | -2.1 | 11200* | 1388 | 3456*
COc1cc2c(cc1OC)-c1cc(Nc3ccc4c(c3)OCCO4)nc(=O)n1CC2 | -0.0016 | 24* | 0 | -57 | -2.6 | 13360* | 1788 | 12024*
COc1ccc(C(=O)OCCNC(=O)c2c(Cl)nc3ccccn23)cc1 | 0.71 | 5.1* | 0 | -40 | 0.42 | 13996* | 1764 | 3784*
N#CC1=C(N)N(c2ccccc2)C2=C(C(=O)CCC2)C1c1cccs1 (centres undefined) | -0.59 | 3.2* | 0 | -2 | -0.16 | 7976* | 1556 | 3880
CCOC(=O)C(Oc1ccc(=O)n(-c2ccccc2)n1)C(C)=O (centres undefined) | -0.014 | -0.32 | -1 | -6 | 0.043 | nt | nt | nt
Fc1ccccc1CSc1nnnn1-c1ccc2c(c1)OCO2 | 0.64 | 5.1* | -2 | nt | -0.27 | 11056* | 1596 | 3348
COc1ccc(NC(=O)CN(c2ccc(C(C)C)cc2)S(=O)(=O)c2c(C)noc2C)cc1OC | -0.23 | 3* | -1 | 27 | -0.0066 | 4788 | 1104 | 2228
CN1Cc2cc(C(=O)c3cc(Cl)cc(CSc4ncccn4)c3O)cnc2NC1=O | -0.95 | 4.5* | -1 | -62 | -0.75 | 8560* | nt | 4428*
CCc1ccc(-c2nc(CN3CCC(C(=O)NCCN(CC)c4ccccc4)CC3)c(C)o2)cc1 | 1.1 | -1.4 | 0 | 11 | 0.46 | nt | nt | nt
COc1ccc(-c2noc(-c3ccco3)n2)cc1OC | 0.73 | 5.2* | -1 | nt | -0.032 | 18728* | 1452 | 3244
Nc1nc(CSCc2ccccc2)nc(N2CCOCC2)n1 | -0.34 | 4.3* | 0 | -15 | 0.9 | 12172* | 1852 | 5012*
O=c1c2ccccc2nc(-c2ccco2)n1Cc1ccccc1 | -0.2 | 7.8* | nt | nt | 0.36 | 19492* | 1608 | 4148*
O=c1c2cc3ccccc3n2cnn1Cc1ccccc1F | 1.5 | 3.1* | -1 | -22 | -0.33 | 21084* | 1636 | 3920*
O=C(COC(=O)c1ccccc1F)c1ccc(-n2nncc2-c2ccco2)cc1 | 0.084 | nt | 0 | -2 | -0.22 | nt | nt | nt
Cc1ccc(S(=O)(=O)NC2CCCC(C(=O)O)C2)cc1 (centres undefined) | 0.036 | -0.012 | 1 | 2 | 0.12 | nt | nt | nt
Cn1c(=O)c(C(=O)CSc2nncs2)c(N)n(Cc2ccccc2)c1=O | -1.1 | 1.6 | 0 | -22 | 1 | nt | nt | nt
NC1=NC(c2cn(-c3ccccc3)nc2-c2cccs2)n2c(nc3ccccc32)N1 (centres undefined) | -0.36 | 4.3* | -1 | 3 | -0.3 | 7380* | 1336 | 2668
CCCc1nc(N)c(C#N)c(-c2ccco2)c1CC | -0.27 | 6.7* | 0 | nt | -1.2 | 9040* | 1564 | 3488*
O=C(CN1CCC(n2nnc3cc(F)ccc32)CC1)NC1CC1 | -0.99 | 0.22 | 0 | 4 | 0.16 | nt | nt | nt
SMILES | M1 ag | D1 allo mod | S1P3 ag | S1P1 ag-PAM | M1 antagonist | D1 mod confirm | D1 no dopamine | Isoprot counter
O=C(CCn1c(=S)[nH]c2cc3c(cc2c1=O)OCO3)N1CCN(c2ccccn2)CC1 | 0.59 | 0.029 | nt | nt | -0.58 | nt | nt | nt
c1ccc(OCc2nnc3sc(-c4cccs4)nn23)cc1 | -0.22 | 6.4* | -1 | 12 | -0.036 | 15144* | 1772 | 3640*
CCC(C(=O)Nc1nnc(-c2ccco2)s1)c1ccccc1 (centres undefined) | -0.34 | -0.0028 | -1 | -18 | -0.19 | nt | nt | nt
CCOC(=O)c1c(NS(C)(=O)=O)sc2c1CCC(C)C2 (centres undefined) | 0.6 | 9.2* | -1 | 0 | 0.42 | 13356* | 1660 | 3316*
C=CCN=C(NC#N)SCc1ccccc1Cl | -0.54 | 7.4* | -1 | 5 | -0.36 | 8148* | nt | 2628
Cc1ccc(C)c(/C(O)=C2\C(=O)C(=O)N(CCCN(C)C)C2c2cccnc2)c1 (centres undefined) | 0.23 | 0.57 | nt | nt | 0.19 | nt | nt | nt
COc1ccc(-c2c(C)n([O-])c3c([n+]2=O)CCC3)cc1OC | -0.022 | 2.3* | 0 | -16 | 0.51 | 4884 | 1632 | 2304
Cc1cc2oc(=O)cc(CN3CCN(Cc4ccccc4)CC3)c2cc1Cl | 0.49 | -0.89 | -1 | -36 | -0.31 | nt | nt | nt
COc1ccc(CCNC(=O)c2cccnc2)cc1OC | nt | 3.4* | -1 | -1 | nt | 6704 | 1660 | 2624
COc1cccc(-n2c(Cc3cc(=O)[nH]c(=O)[nH]3)nnc2SCC(=O)N2CCCC2)c1 | -1.9 | 0.51 | 1 | -21 | -0.17 | nt | nt | nt
CCOC(=O)c1nn(-c2ccccc2C)c(=O)c(C#N)c1C | 0.61 | 3.1* | nt | nt | -0.0077 | 9504* | nt | 3032
CNc1nn(-c2cccc(Cl)c2)nc1N | 1.5 | 4.2* | -1 | 8 | 0.61 | 8344* | 1588 | 2896
CCc1nnc(NC(=O)CCC(=O)N2CCN(CCc3ccccc3)CC2)s1 | -0.32 | nt | -1 | -7 | -0.078 | nt | nt | nt
Cc1noc(C)c1CSc1nnnn1-c1ccc(Cl)cc1 | -0.17 | -1.1 | -1 | -11 | -0.21 | nt | nt | nt
C=CCN(CC(=O)NCc1ccccc1)C(=O)c1csnn1 | 0.28 | 3* | 0 | 24 | -2.2 | 6904 | 1720 | 2636
